CYP2C19 inh = blocks human cytochrome P450 2C19; AID 778; actives 21% (n = 96,000); CYP2C19 Supersomes, luciferin-H EGE luminescence, 30 min; inhibition, % at 5 µM;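 active = CYP2C19 inhibition above a set limit at 5 µM in the primary screen, cut at about 50% in these data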;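 note: plate controls were negative control wells for no effect and 2.5 mM tranylcypromine positive control for full effect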
Target sequence (P33261 whole entry, looked up): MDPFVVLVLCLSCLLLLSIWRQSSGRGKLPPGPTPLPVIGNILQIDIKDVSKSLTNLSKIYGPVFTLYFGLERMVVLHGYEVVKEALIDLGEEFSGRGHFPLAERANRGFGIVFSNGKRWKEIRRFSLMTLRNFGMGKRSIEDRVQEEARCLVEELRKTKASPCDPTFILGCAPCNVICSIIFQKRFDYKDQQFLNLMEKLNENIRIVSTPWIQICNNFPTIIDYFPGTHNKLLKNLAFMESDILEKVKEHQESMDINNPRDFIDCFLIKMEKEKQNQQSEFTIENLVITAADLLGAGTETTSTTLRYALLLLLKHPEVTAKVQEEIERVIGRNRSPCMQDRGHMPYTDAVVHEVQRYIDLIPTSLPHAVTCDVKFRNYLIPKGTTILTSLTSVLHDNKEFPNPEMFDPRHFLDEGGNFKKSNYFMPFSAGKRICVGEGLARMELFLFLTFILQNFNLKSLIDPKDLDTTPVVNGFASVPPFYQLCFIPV
Cav3 T inh = blocks human Cav3.2 T-type calcium channel | O95180 | Cav3.2-expressing cells, Fluo-4 calcium fluorescence FDSS; active compounds read low | B-score at 10 µM | actives 4% (n = 100,000) | AID 449739;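 active = single-dose well whose peak fluorescence ratio is a statistical outlier from its plate by either plate-standardised score or position-corrected B-score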
CYP2C9 inhib = blocks human cytochrome P450 2C9; P11712; CYP2C9 Supersomes, luciferin-H conversion, luminescence; inhibition, % at 5 µM; actives 20% (n = 96,000);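 active = blocking of liver enzyme CYP2C9 beyond about 50% at 5 µM, limit read from the data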
CYP2C9 act = CYP2C9 (human) activation. recombinant CYP2C9, luciferin-H conversion, luminescence; active compounds read high; factor 1 = untreated enzyme, 0 = blocked. AID 1024. P11712. actives 1.4% (n = 96,000). activation factor at 5 µM;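 active = activation factor of 2 or more for CYP2C9 at a 5 µM dose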;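 note: 0 = sulfaphenazole-blocked wells and 1 = vehicle-only wells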
CYP2C19 act = activators of human cytochrome P450 2C19. P33261. recombinant CYP2C19, luciferin-H EGE luminescence; active compounds read high; 0 = fully inhibited enzyme, 1 = untreated enzyme. activation factor at 5 µM. 96,000 tested, under 10 active. AID 1025;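 active = activation factor of at least 2 at 5 µM in the primary screen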;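 note: 0 = wells with 2.5 mM tranylcypromine and 1 = vehicle-only wells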
Rev-RRE block = HIV Rev-RRE protein-RNA interaction inhibition. actives 0.79% (n = 97,000). Rev peptide-RRE RNA binding, FRET. P05866. inhibition, % at 8 µM;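 active = inhibition above the screen-wide mean plus 3 SD, cut at about 35% in these data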;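 note: 0% = median DMSO wells and 100% = median Neomycin B control wells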
Target sequence (P05866 whole entry, looked up): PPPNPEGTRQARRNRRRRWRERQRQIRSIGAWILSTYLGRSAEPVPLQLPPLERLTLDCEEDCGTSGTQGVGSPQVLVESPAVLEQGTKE
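Assay system: Labelled RRE RNA duplex and labelled Rev peptide | Times: 5 min preincubation and 15 min binding, 25 °C | Detection: FRET, ex 480 nm, em 540 and 671 nm | Evaluation: % inhibition of FRET ratio versus controls | Benchmarks: DMSO wells as 0% and neomycin B wells as 100% inhibition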
Numbers without * were called inactive; . = no result shown. Hits are enriched below; roughly 27% of the tested compounds scored in any of these assays.

SMILES | CYP2C19 inh | Cav3 T inh | CYP2C9 inhib | CYP2C9 act | CYP2C19 act | Rev-RRE block
COc1ccc(C(=O)COc2ccccc2N2C(=O)C3C4C=CC(C4)C3C2=O)cc1 (stereo unspecified) | 8 | 0.026 | 12 | 0.9 | 0.9 | 3
O=c1cc(O)c2c(=O)[nH]c(=O)n(-c3ccccc3)c2[nH]1 | -5 | 0.22 | 8 | 0.9 | 1.1 | 7
O=C(C/C=N/OCc1ccccc1F)c1cnc(-c2ccc(Cl)cc2)s1 | 96* | -0.13 | 49 | 0.5 | 0 | 4
O=c1cc(N2CCN(c3ccccc3)CC2)[nH]c(=O)n1Cc1ccc(F)cc1 | 1 | -6.1* | 20 | 0.8 | 1 | 9
Cc1noc(C)c1S(=O)(=O)Nc1ccc(C(=O)N2CCc3ccccc3C2)cc1 | 13 | 0.12 | 59* | 0.4 | 0.9 | 0
COc1ccc(S(=O)(=O)N(CC(=O)NC2CC2)c2ccc(C)cc2)cc1OC | 99* | -0.35 | 13 | 0.9 | 0 | -2
CC(=O)Nc1sc2c(c1C(c1ccccc1Cl)N1CCN(CCO)CC1)CCCC2 (stereo unspecified) | . | 1 | . | . | . | .
CC(C)Cn1c(SCC(=O)NC(=O)NC2CCCC2)nc2ccccc21 | 42 | -2.3 | 43 | 0.6 | 0.6 | -4
CC(c1ccccc1)C1C(C#N)=C(N)OC2=C1C(=O)CC(C)(C)C2 (stereo unspecified) | 90* | 0.41 | 84* | 0.2 | 0.1 | 8
O=C(O)CCc1nc(-c2cccs2)no1 | -16 | . | -10 | 1.1 | 1.2 | 4
Cn1c(=O)c2c(nc(NCCO)n2CCc2ccccc2)n(C)c1=O | 25 | -0.0063 | 9 | 0.9 | 0.8 | .
CC(NC(=O)C1CCCC1)c1ccc2c(c1)OCCO2 (stereo unspecified) | 3 | -0.09 | 20 | 0.8 | 1 | 1
Cc1cccc(C)c1NC(=O)C(c1ccccc1)N1CCC1=O (stereo unspecified) | -5 | 0.58 | -14 | 1.1 | 1.1 | -1
Cc1csc(NC(=O)CCn2c(=O)sc3ccccc32)n1 | 79* | -3 | -256 | 3.6* | 0.2 | 0
CCOc1ncccc1C(=O)NCc1ccc(OC)cc1 | 52* | -0.58 | 52* | 0.5 | 0.5 | 0
COc1ccc(C2Nc3ccccc3C(=O)N2Cc2ccco2)cc1COc1ccc(F)cc1 (stereo unspecified) | . | -7* | . | . | . | 8
COc1ccc(N2C(=O)CC(Nc3ccc(N4CCOCC4)cc3)C2=O)c(OC)c1 (stereo unspecified) | 4 | -1.3 | 12 | 0.9 | 1 | 4
OCCN(CCO)CC(O)Cn1c2ccccc2c2ccccc21 (stereo unspecified) | -2 | 0.74 | -3 | 1 | 1 | 4
O=C1C(Cl)=C(NCCCN2CCOCC2)C(=O)N1CCc1ccccc1 | 34 | . | 78* | 0.2 | 0.7 | -2
Cc1cc(C)c2ccc(C(=O)O)nc2c1O | -13 | -1.3 | -12 | 1.1 | 1.1 | 4
NC(=O)/C=C\C(=O)Nc1cccc(C(F)(F)F)c1 | 11 | . | 3 | 1 | 0.9 | 2
Cc1ccc(-c2nnn(CC(=O)NC3CCCc4ccccc43)n2)cc1 (stereo unspecified) | 29 | -2.2 | 16 | 0.8 | 0.7 | 3
CCc1nc(SCc2nnc(-c3ccc(C)cc3)o2)c2c(C)c(C)sc2n1 | . | -0.25 | . | . | . | 9
COc1ccc(-c2csc(NC(=O)c3cccc(S(=O)(=O)N4CCN(C)CC4)c3)n2)cc1 | 10 | 0.43 | 7 | 0.9 | 0.9 | 3
O=C(c1ccc(Cl)cc1)c1cnc(-c2ccc(Cl)cc2)s1 | 64* | -0.1 | -6 | 1.1 | 0.4 | 2
SMILES | CYP2C19 inh | Cav3 T inh | CYP2C9 inhib | CYP2C9 act | CYP2C19 act | Rev-RRE block
c1ccc2c(c1)nc(N1CCOCC1)c1nncn12 | 2 | . | 15 | 0.8 | 1 | 4
CCC(=O)NCCc1nc2ccccc2n1Cc1ccc(C)cc1 | 28 | . | 31 | 0.7 | 0.7 | -1
Cc1nn(CC(=O)Nc2nnc(CC(=O)N3CCCC3)s2)c(=O)c2ccccc12 | -18 | -0.36 | -18 | 1.2 | 1.2 | 6
CCN(CC)S(=O)(=O)c1ccc(NS(=O)(=O)c2cccc(C)c2)cc1 | 40 | -4.6* | 91* | 0.1 | 0.6 | 2
CC(=O)N1N=C(c2cccc(Cl)c2)OC1c1ccc(C(C)C)cc1 (stereo unspecified) | 83* | -0.47 | 88* | 0.1 | 0.2 | 16
Cc1ccc2oc(=O)c3cnn(CC(=O)Nc4cc(-c5cccc(F)c5)no4)c3c2c1 | . | 0.16 | . | . | . | .
COc1cc(OC)c(C2SCCN2S(=O)(=O)c2ccc(F)cc2)cc1OC (stereo unspecified) | 60* | -1 | 32 | 0.7 | 0.4 | 7
CCOC(=O)C(Sc1ncnc2c1sc1nc(N3CCOCC3)c3c(c12)CCCC3)c1ccccc1 (stereo unspecified) | 10 | -1.2 | 39 | 0.6 | 0.9 | 5
COC(=O)C(C)(C(=O)OC)c1ccc([N+](=O)[O-])cn1 | 6 | -0.025 | -5 | 1 | 0.9 | 3
Cc1ccc(S(=O)(=O)NCc2ccncc2)cc1 | 97* | 1.3 | 24 | 0.8 | 0 | 0
O=C(Nc1ccc(Cc2ccncc2)cc1)c1ccc(Cl)c([N+](=O)[O-])c1 | 77* | -8.7* | 76* | 0.2 | 0.2 | 8
Cc1ccccc1NC(=O)/C=C/c1cccc(C(F)(F)F)c1 | 5 | -2.1 | -122 | 2.2* | 0.9 | 7
Fc1ccccc1N1CC(c2ccccc2)C(c2cccs2)=N1 (stereo unspecified) | 24 | -1.7 | 60* | 0.4 | 0.8 | 4
CCN(CCCNC(=O)C1CCN(S(=O)(=O)N2CCC3(CC2)OCCO3)CC1)c1ccccc1 | 53* | 0.22 | 38 | 0.6 | 0.5 | 1
Cn1cnnc1SCC(=O)Nc1ccc2nc(SCc3ccccc3F)sc2c1 | 47 | 0.12 | 60* | 0.4 | 0.5 | 7
Cc1ccccc1NC(=O)/C(=C/c1ccco1)c1ccccc1 | 25 | -1.7 | 48 | 0.5 | 0.8 | -1
CCOc1cc(C(c2c(C)[nH][nH]c2=O)c2c(C)[nH][nH]c2=O)ccc1OCc1ccc([N+](=O)[O-])cc1 | 60* | -0.11 | 34 | 0.7 | 0.4 | 8
CCOc1ccc(-c2n[nH]c(C)c2Oc2ccccc2OC)c(O)c1 | 99* | -2.1 | 89* | 0.1 | 0 | 21
CC(C)Nc1nc(NC(C)C)nc(N(C)C#N)n1 | 0 | -0.81 | 12 | 0.9 | 1 | 1
CCC1(C)N=C(c2ccc3c(c2)OCO3)CC(c2ccccc2O)N1 (stereo unspecified) | 59* | 0.13 | 74* | 0.3 | 0.4 | 10
